From ChEMBL document CHEMBL1687733, “Topoisomerase I gene mutations at F270 in the large subunit and N184 in the small subunit contribute to the resistance mechanism of the unicellular parasite Leishmania donovani towards 3,3'-diindolylmethane” (Antimicrob Agents Chemother, 2009) come the findings set out here.

Assay [1] addresses DNA topoisomerase type IB small subunit (Leishmania donovani (strain BPK282A1), UniProt E9B7X3, N184S). In words: Binding affinity to recombinant drug-resistant Leishmania donovani LdDR50 topoisomerase 1b small subunit N184S mutant after 24 hrs by equilibrium dialysis method. The method in brief:
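Recombinant His-tagged subunits expressed in E. coli BL21(DE3) pLysS, purified on Ni-NTA then phosphocellulose, reconstituted 1:1. Enzyme 200 μM with DIM 1–20 μM in 20 mM Tris-HCl pH 7.5, 50 mM NaCl, 10 mM MgCl2 for 30 min at 37°C, then dialysed (12–14 kDa cutoff) 24 h at 25°C. Free DIM measured by absorbance (ε 6.6 × 10^4 M−1); KD from saturation plot.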
In general terms: In equilibrium dialysis only unbound substance equilibrates across the membrane.

Assay [2] in a line: Binding affinity to Leishmania donovani large subunit of topoisomerase 1b.
For assay [3], the system named is Leishmania donovani. Nature of the assay: Inhibition of recombinant drug-resistant Leishmania donovani LdDR50 topoisomerase 1b large subunit K430N mutant and small subunit N184S mutant-mediated relaxation of supercoiled pBluescript SK(+) DNA at up to 50 uM after 30 mins using ethidium bromide staining. Summed up:
(§1)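 Reconstituted recombinant enzyme (30 fmol) with 90 fmol supercoiled pBluescript SK(+) DNA (3:1 DNA:enzyme), 30 min at 37°C with DIM (1–50 μM for fully mutant enzyme; 10 μM for single-site mutants); 4% DMSO vehicle control. Products on 1% agarose, ethidium bromide (0.5 μg/ml) stained; supercoiled monomer band quantified.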

Assay [4] has as its system T1, DNA topoisomerase I (Leishmania donovani (strain BPK282A1)), E9BRC0 [K430N].
T1 sequence (whole entry): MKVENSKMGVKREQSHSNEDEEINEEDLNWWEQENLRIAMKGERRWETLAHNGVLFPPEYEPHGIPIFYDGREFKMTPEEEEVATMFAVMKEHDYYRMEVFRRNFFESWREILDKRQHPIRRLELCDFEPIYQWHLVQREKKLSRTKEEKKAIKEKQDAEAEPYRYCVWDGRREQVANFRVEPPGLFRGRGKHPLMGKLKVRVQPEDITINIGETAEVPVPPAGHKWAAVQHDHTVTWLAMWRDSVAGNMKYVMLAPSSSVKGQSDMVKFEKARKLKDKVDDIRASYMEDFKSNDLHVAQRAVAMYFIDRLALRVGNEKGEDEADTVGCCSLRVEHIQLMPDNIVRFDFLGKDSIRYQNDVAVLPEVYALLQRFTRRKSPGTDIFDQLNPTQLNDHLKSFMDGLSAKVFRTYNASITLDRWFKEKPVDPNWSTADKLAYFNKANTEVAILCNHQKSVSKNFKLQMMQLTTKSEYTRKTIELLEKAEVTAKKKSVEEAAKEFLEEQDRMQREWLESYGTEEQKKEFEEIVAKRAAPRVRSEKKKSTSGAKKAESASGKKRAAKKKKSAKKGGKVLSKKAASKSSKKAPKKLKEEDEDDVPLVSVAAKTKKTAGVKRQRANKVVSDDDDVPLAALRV
Nature of the assay: Effect on recombinant drug-resistant Leishmania donovani LdDR50 topoisomerase 1b large subunit K430N mutant-mediated cleavage of 25-mer duplex oligonucleotide at 20 uM after 30 mins by PAGE analysis. Summed up: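 5′-32P-labelled 25-mer duplex (10 nM) incubated with reconstituted mutant enzyme (0.2 μM, 20-fold molar excess) and DIM 5–20 μM for 30 min (Methods 37°C; legend 23°C). Stopped with SDS, trypsin-treated, resolved on 12% denaturing polyacrylamide-urea gel; cleaved 12-mer detected by autoradiography.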

Assay [5] deals with T2, Leishmania donovani [N184S].
T2 sequence (whole entry): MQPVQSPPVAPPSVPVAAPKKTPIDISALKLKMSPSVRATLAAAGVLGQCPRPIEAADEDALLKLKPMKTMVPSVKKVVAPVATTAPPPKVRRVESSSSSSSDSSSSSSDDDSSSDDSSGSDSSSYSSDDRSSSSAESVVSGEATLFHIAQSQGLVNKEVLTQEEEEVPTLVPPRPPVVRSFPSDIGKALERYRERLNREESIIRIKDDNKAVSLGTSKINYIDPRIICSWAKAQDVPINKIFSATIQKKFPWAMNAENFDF
Nature of the assay: Inhibition of recombinant drug-resistant Leishmania donovani LdDR50 topoisomerase 1b wild type large subunit and small subunit N184S mutant-mediated relaxation of supercoiled pBluescript SK(+) DNA at up to 50 uM after 30 mins using ethidium bromide staining. The method in brief:
as §1

Assay [6] relates to Leishmania donovani. Nature of the assay: Antimicrobial activity against wild type Leishmania donovani AG83 assessed as inhibition of parasite growth after 24 hrs by MTT assay. It is filed as functional, organism-based. Summed up:
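WT L. donovani promastigotes were harvested in exponential phase and seeded at 2 × 10^6 cells per well. They were exposed to DIM at 1, 5, 10, 15 and 20 μM, washed in PBS, and given MTT (10 μg/ml) for 4 h. Acidified isopropanol stop was followed by A570. Growth was expressed as % of the OD of untreated WT, from three experiments.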

Assay [7] has as its system T3, Leishmania donovani [F270L].
T3 sequence (whole entry): T1 sequence (whole entry) with F270L, N430K
Nature of the assay: Inhibition of recombinant drug-resistant Leishmania donovani LdDR50 topoisomerase 1b wild type small subunit and large subunit F270L mutant-mediated relaxation of supercoiled pBluescript SK(+) DNA at up to 50 uM after 30 mins using ethidium bromide staining. The method in brief:
as §1

Assay [8] deals with Leishmania donovani. In words: Antimicrobial activity against wild type Leishmania donovani AG83 transfected with drug-resistant Leishmania donovani LdDR50 topoisomerase 1 K430N mutant in large subunit and N184S mutant in small subunit assessed as inhibition of parasite growth at 20 uM after 24 hrs by MTT assay. Particulars: AG83, 24 h. It is filed as functional. Summed up:
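WT promastigotes transfected by electroporation with mutant large-subunit (pXG-HYG, hygromycin selection) and/or small-subunit (pXG-GFP2+, G418 selection) topoisomerase I genes. Grown with DIM 1–20 μM for 24 h; MTT read-out, growth as % of optical density of untreated WT parasites.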
(Formazan colour is commonly taken as a measure of viable cells.)

Each structure is given as a SMILES string. Substitutions are numbered along the chain they refer to. Activity calls are given as the source filed them.

On to `c1ccc2c(Cc3c[nH]c4ccccc34)c[nH]c2c1` [ARUNDINE], for which the Kd (commonly the equilibrium constant for the complex coming apart) amounted to 380 µM in assay [1] and 0.428 µM in assay [2]. Besides, the inhibition result (in the assay with Leishmania donovani [3]; in assay [5]) was “Active” throughout. Moreover, in assay [4], the outcome was Active. Further, the inhibition (usually the share of the control response that was lost under treatment) in the assay on Leishmania donovani [6] was “Dose-dependent effect”. Also, the IC50 (in general, the concentration at which inhibition is half-maximal) in the assay on Leishmania donovani [6] (AG83, 24 h) was determined as 1.25 µM. Also, the inhibition result in assay [7] was “inactive”. Besides, the inhibition at 20 µM with Leishmania donovani [8] is 86%.
